Assay results reported in ChEMBL document CHEMBL1136789, “Synthesis and biological evaluation of new 2-(4,5-dihydro-1H-imidazol-2-yl)-3,4-dihydro-2H-1,4-benzoxazine derivatives” (J Med Chem, 2003).

Experiments:
[1] = In vitro alpha-1 adrenergic receptor binding affinity was determined on calf frontal cortex membrane preparation; format: tissue-based, Bos taurus
Procedure, shortened: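 Calf frontal cortex membranes (0.5 mg protein/mL) incubated 40 min at 25 °C with 0.5 nM [3H]prazosin in 50 mM phosphate buffer with 10 mM MgCl2. Competitors at 10^-9 to 10^-4 M. Nonspecific binding set with 10 µM phentolamine. Stopped by rapid vacuum filtration through glass fibre filters, then washed three times with ice-cold buffer. Ki reported.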

[2] = In vitro alpha-2 adrenergic receptor binding affinity was determined on calf frontal cortex membrane preparation; format: tissue-based, Bos taurus
Rattus norvegicus [3] = test: Effect (25 mg/kg ip) on mean arterial blood pressure in anesthetized spontaneously hypertensive rats; format: functional
Procedure, shortened: (§1)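 Adult male SHR anaesthetised with sodium pentobarbital 50 mg/kg ip, left carotid catheter filled with heparinised saline. BP and HR (HR from pulse pressure) stabilised ≥40 min before a single ip dose, n=6/group. Vehicle 0.5% carboxymethylcellulose in water, 2.5 mL/kg. Recorded over 90 min. Output is the maximal change in MAP (mmHg) and HR (bpm) from pre-dose baseline, also as %. Repeated-measures ANOVA with Dunnett's tests.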

Rattus norvegicus [4] = test: Effect at (25 mg/kg, ip) on heart rate in anesthetized spontaneously hypertensive rats; format: functional; procedure, shortened: as §1
Rattus norvegicus [5] = test: Effect (25 mg/kg ip) on heart rate in anesthetized spontaneously hypertensive rats; format: functional; procedure, shortened: as §1
Rattus norvegicus [6] = test: Effect after 10 mg/kg, po, on heart rate in conscious spontaneously hypertensive rats; format: functional
Procedure, shortened: (§2)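 Studied conscious 24 h after surgery. Dosed by oral gavage after ≥40 min stabilisation, n=6/group. Vehicle 0.5% carboxymethylcellulose, 5 mL/kg. MAP and HR recorded over 24 h. Output is the maximal change from baseline (mmHg, bpm, %). Repeated-measures ANOVA with Dunnett's tests.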

Rattus norvegicus [7] = test: Effect after 30 mg/kg, po, on heart rate in conscious spontaneously hypertensive rats; format: functional; procedure, shortened: as §2
Rattus norvegicus [8] = test: Effect after 10 mg/kg, po, on mean arterial blood pressure in conscious spontaneously hypertensive rats; format: functional; procedure, shortened: as §2
Rattus norvegicus [9] = test: Effect after 30 mg/kg, po, on mean arterial blood pressure in conscious spontaneously hypertensive rats; format: functional; procedure, shortened: as §2
Rattus norvegicus [10] = test: Effect after 100 mg/kg, po, on mean arterial blood pressure in conscious spontaneously hypertensive rats; format: functional; procedure, shortened: as §2
Rattus norvegicus [11] = test: Effect after 100 mg/kg, po, on heart rate in conscious spontaneously hypertensive rats; format: functional; procedure, shortened: as §2
[12] = target: imidazoline I2 binding site (Oryctolagus cuniculus); test: In vitro binding affinity determined against imidazoline receptor I-2 using rabbit kidney preparation

Structure (SMILES)	Ki [1]	Ki [2]	Max delta MAP (Rattus norvegicus [3])	Variation (Rattus norvegicus [3])	Max delta HR (Rattus norvegicus [4])	Variation (Rattus norvegicus [5])	also measured
CN1CC(C2=NCCN2)Oc2ccc(CO)cc21 (stereo unspecified)	> 10000 nM	10.4 nM					
CN1CC(C2=NCCN2)Oc2ccc(F)cc21 (stereo in doubt; (+)4h)	2540 nM	68.2 nM	-50 mmHg	-28%	-85 beats min-1	-25%	
COc1cc(=O)n2c3c(ccc(C)c13)OC(C1=NCCN1)C2 (stereo unspecified)	9400 nM	6800 nM	-1 mmHg	0%	-17 beats min-1	-6%	
Cc1cccc2c1N(C)CC(C1=NCCN1)O2 (stereo unspecified)	4740 nM	145 nM	47 mmHg	23%	-52 beats min-1	-16%	
CN1CC(C2=NCCN2)Oc2cc3c(cc21)CCCC3 (stereo unspecified)	> 10000 nM	98 nM	-15 mmHg	-9%	-53 beats min-1	-17%	
c1cc2c3c(c1)OC(C1=NCCN1)CN3CC2 (stereo unspecified)	> 10000 nM	28.6 nM	-56 mmHg	-30%	-103 beats min-1	-25%	Max delta HR (Rattus norvegicus [6]): -50 beats min-1; Variation (Rattus norvegicus [6]): -14%; Max delta HR (Rattus norvegicus [7]): -94 beats min-1; Variation (Rattus norvegicus [7]): -27%; Max delta MAP (Rattus norvegicus [8]): -19 mmHg; Variation (Rattus norvegicus [8]): -10%; Max delta MAP (Rattus norvegicus [9]): -48 mmHg; Variation (Rattus norvegicus [9]): -25%
CN1CC(C)(C2=NCCN2)Oc2ccccc21 (stereo unspecified)	> 1000 nM	> 1000 nM	-17 mmHg	-9%	-37 beats min-1	-11%	
c1ccc2c(c1)NCC(C1=NCCN1)O2 (stereo unspecified)	> 10000 nM	> 10000 nM	-17 mmHg	-9%	-8 beats min-1	-3%	
COC(=O)c1ccc2c(c1)N(C)CC(C1=NCCN1)O2 (stereo unspecified)	> 10000 nM	7500 nM					
Cc1ccc2c3c1CCCN3CC(C1=NCCN1)O2 (stereo unspecified)	> 10000 nM	230 nM	-17 mmHg	-9%	-79 beats min-1	-25%	
CCCC1(C2=NCCN2)CN(C)c2ccccc2O1 (stereo unspecified)	> 1000 nM	> 1000 nM	22 mmHg	11%	-56 beats min-1	-17%	
CCOCc1ccc2c(c1)N(C)CC(C1=NCCN1)O2 (stereo unspecified)	> 10000 nM	> 1000 nM					
CN1CC(C2=NCCN2)Oc2ccc(F)cc21 (stereo in doubt; 4h)	5910 nM	104 nM	-6 mmHg	-36%	-139 beats min-1	-44%	Max delta MAP (Rattus norvegicus [10]): -81 mmHg; Variation (Rattus norvegicus [10]): -44%; Max delta HR (Rattus norvegicus [6]): 25 beats min-1; Variation (Rattus norvegicus [6]): 7%; Max delta HR (Rattus norvegicus [7]): -43 beats min-1; Variation (Rattus norvegicus [7]): -12%; Max delta MAP (Rattus norvegicus [8]): -34 mmHg; Variation (Rattus norvegicus [8]): -18%; Max delta HR (Rattus norvegicus [11]): -61 beats min-1; Variation (Rattus norvegicus [11]): -18%; Max delta MAP (Rattus norvegicus [9]): -56 mmHg; Variation (Rattus norvegicus [9]): -29%
CN1CC(C2=NCCN2)Oc2ccc(Cl)cc21 (stereo unspecified)	1460 nM	52.5 nM	-53 mmHg	-28%	-96 beats min-1	-32%	Max delta HR (Rattus norvegicus [7]): -40 beats min-1; Variation (Rattus norvegicus [7]): 11%; Max delta MAP (Rattus norvegicus [9]): -47 mmHg; Variation (Rattus norvegicus [9]): -24%
CN1CC(C2=NCCN2)Oc2ccc(C(F)(F)F)cc21 (stereo unspecified)	> 10000 nM	263 nM	-32 mmHg	-18%	-134 beats min-1	-43%	
CN1CC(C2=NCCN2)Oc2c1ccc1ccccc21 (stereo unspecified)	> 10000 nM		-14 mmHg	-8%	-80 beats min-1	-24%	
COc1ccc2c(c1)N(C)CC(C1=NCCN1)O2 (stereo unspecified)	> 10000 nM	287 nM	-14 mmHg	-8%	-54 beats min-1	-18%	
c1ccc(CN2CC(C3=NCCN3)Oc3ccccc32)cc1 (stereo unspecified)	3500 nM	1300 nM	-4 mmHg	-2%	-21 beats min-1	-7%	Ki [12]: 1600 nM
CN1CC(C2=NCCN2)Oc2ccc(F)cc21 (single isomer, unassigned; (-))	> 1000 nM	32.9 nM	-55 mmHg	-31%	-143 beats min-1	-45%	
Cc1cccc2c1OC(C1=NCCN1)CN2C (stereo unspecified)	> 1000 nM	7.3 nM	-24 mmHg	-13%	-79 beats min-1	-25%	
Cc1ccc2c(c1)OC(C1=NCCN1)CN2C (stereo unspecified)	1000 nM	30 nM	-34 mmHg	-20%	-60 beats min-1	-19%	
c1cc2c3c(c1)OC(C1=NCCN1)CN3CCC2 (stereo unspecified)	710 nM	340 nM	-34 mmHg	-20%	-77 beats min-1	-24%	
CN1CC(C2=NCCN2)Oc2cc3ccccc3cc21 (stereo unspecified)	> 10000 nM	402 nM	-17 mmHg	-9%	-37 beats min-1	-11%	
c1cc2c3c(c1)ccn3CC(C1=NCCN1)O2 (stereo unspecified)	> 1000 nM	360 nM	-24 mmHg	-14%	-45 beats min-1	-14%	
CCCN1CC(C2=NCCN2)Oc2ccccc21 (stereo unspecified)	> 10000 nM	132 nM	-26 mmHg	-14%	-90 beats min-1	-27%	Ki [12]: 160 nM
c1cc2c3c(c1)OC(C1=NCCN1)CN3CCCC2 (stereo unspecified)	4600 nM	2150 nM	21 mmHg	11%	-65 beats min-1	-22%	
COc1cc(=O)n2c3c(cccc13)OC(C1=NCCN1)C2 (stereo unspecified)	> 10000 nM	13000 nM	-9 mmHg	-5%	13 beats min-1	4%	
Cc1cc2c(cc1C)N(C)CC(C1=NCCN1)O2 (stereo unspecified)	5660 nM	26 nM	-8 mmHg	-5%	-100 beats min-1	-33%	
